# dFosB activator: enhances mouse delta FosB homodimer DNA binding; P13346; purified delta FosB, TAMRA-CDK5 oligo fluorescence polarization; percent of positive-control signal above neutral wells; activation, % at 25 µM; 340,000 compounds, 0.99% hits; AID 493131;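 active = mean activation above about 17%, with every replicate also reaching it, limit read from the data, passing the limit was not always enough; inconclusive = only one of the two conditions met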
# RAD52 anneal inh: inhibitors of human RAD52 DNA annealing; P43351; recombinant RAD52 DNA annealing, FRET fluorescence; inhibition, % at 18.7 µM; 360,000 compounds, 0.46% hits; AID 651710;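 active = every replicate showing at least 50% inhibition; inconclusive = mean inhibition at least 50% but not in every replicate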
# AF4-AF9 inh: inhibitors of human MLL-AF4/AF9 interaction | AlphaScreen, biotin-AF4 peptide binding to FLAG-AF9 | inhibition, % at 10 µM | 350,000 compounds, 0.47% hits;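 active = every replicate reaching a set inhibition limit, whatever the replicate mean, cut at about 25% in these data; inconclusive = mean inhibition reaches that limit but some replicates miss it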;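 also: 0% = plate neutral control median and 100% = total signal loss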
# S100A4 inh HTS: blocks human S100A4 binding to myosin IIA peptide. P26447. S100A4/TAMRA-MyoIIA peptide fluorescence polarization. inhibition, % at 10.7 µM. 360,000 compounds, 0.14% hits. AID 652163;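 active = mean inhibition of at least 70% across replicates, with every replicate also reaching that level; inconclusive = mean inhibition reaches 70% but some replicates fall short; inactive = mean inhibition below 70%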
#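 Material: S100A4 monomer protein / Buffer or medium: 50 mM HEPES pH 7.2, 10 mM CaCl2, 100 mM KCl / Times: 5 min incubation before reading / Benchmarks: neutral control DMSO, positive control TFP / Reagent: labelled myosin peptide probe, 5 nM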
# RAD54 inh: blocks human RAD54 Holliday junction branch migration; Q92698; FAM/BHQ fluorescence; inhibition, % at 10.4 µM; 360,000 compounds, 0.14% hits; AID 602329;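 active = mean normalized replicate activity at least 40 and at least half of replicates scoring 40 or more; inconclusive = only one of the two criteria met; inactive = mean below 40 and under half of replicates reaching 40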;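 also: 0% = median of neutral control wells and 100% = median of positive control wells; inhibitors cause a drop in the FAM fluorescence signal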
# Target sequence (Q92698 whole entry, looked up): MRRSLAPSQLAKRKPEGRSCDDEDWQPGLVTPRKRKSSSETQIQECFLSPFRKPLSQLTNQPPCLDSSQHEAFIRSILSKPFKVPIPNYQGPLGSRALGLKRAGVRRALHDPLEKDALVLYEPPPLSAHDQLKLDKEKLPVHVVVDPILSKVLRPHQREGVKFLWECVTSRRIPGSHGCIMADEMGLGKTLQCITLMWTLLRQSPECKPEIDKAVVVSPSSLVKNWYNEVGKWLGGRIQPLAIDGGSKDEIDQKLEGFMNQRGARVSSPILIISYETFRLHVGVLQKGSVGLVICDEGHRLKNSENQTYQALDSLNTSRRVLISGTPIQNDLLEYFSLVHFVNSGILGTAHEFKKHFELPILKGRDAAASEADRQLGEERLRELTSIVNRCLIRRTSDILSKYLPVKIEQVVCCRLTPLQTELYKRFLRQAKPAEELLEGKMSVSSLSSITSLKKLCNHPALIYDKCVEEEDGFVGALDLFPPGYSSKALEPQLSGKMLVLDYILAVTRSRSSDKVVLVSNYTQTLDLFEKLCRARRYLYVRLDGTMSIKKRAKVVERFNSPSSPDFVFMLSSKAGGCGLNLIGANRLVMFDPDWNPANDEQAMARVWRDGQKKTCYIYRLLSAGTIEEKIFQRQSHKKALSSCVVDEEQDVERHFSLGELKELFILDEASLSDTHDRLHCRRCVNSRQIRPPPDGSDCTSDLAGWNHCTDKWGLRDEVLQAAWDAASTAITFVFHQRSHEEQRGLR
# * marks the source's active call; other numbers are inactive results; ? = inconclusive; . = no result shown; ! = a repeat was not active. Hits are enriched below; roughly 1.5% of the tested compounds scored in any of these assays.
SMILES,dFosB activator,RAD52 anneal inh,AF4-AF9 inh,S100A4 inh HTS,RAD54 inh
CC[N+]1=C(C)C(C)(C)c2cc(C)ccc21,-7.3,-46.6,-83.5,182.5*,-50.8
COc1ccc(NC(=O)Nc2cccc3c2O[C@@H](CN(C)S(=O)(=O)c2ccc(Cl)cc2)[C@H](C)CN([C@H](C)CO)C3=O)cc1,.,-9.3,-0.2,3.5,5.2
O=C(C[C@@H]1CC[C@H](NC(=O)Cc2cccnc2)[C@H](CO)O1)NCc1ccc2c(c1)OCO2,.,5.2,-13.8,-12.4,-0.3
CCCNC(=O)N1C[C@H](O)COC[C@@H]2O[C@H](CC(=O)N[C@H]3CCN(Cc4ccccc4)C3)CC[C@H]21,.,6.2,-8.2,87.2*,9.6
COc1ccccc1CN1[C@H](CO)[C@H]2c3ccccc3N(C(=O)c3cccnc3)C[C@H]21,.,12.8,-5.6,130.1*,8.7
CCOc1ccc(C(C(=O)NCC2CCCO2)N(C(=O)c2snc(C(N)=O)c2N)c2ccc3c(c2)OCCO3)cc1 (stereo unspecified),-10.3,-3.2,27.2*,8.5,3.0
C[C@H]1CN([C@@H](C)CO)C(=O)c2cccc(NS(=O)(=O)c3cccs3)c2O[C@@H]1CN(C)C,.,22.2,-2.1,47.5,14.4
CN1c2ccc(C3=CCCCC3)cc2[C@@H]2[C@@H](CCN2C(=O)C2CC2)[C@H]1CO,.,8.8,18.3,117.8*,.
C[C@@H]1CN([C@@H](C)CO)C(=O)c2cc(C#CC(C)(C)O)cnc2O[C@@H]1CN(C)Cc1cncnc1,.,-9.8,-11.4,-5.2,4.3
CO[C@H]1CN(C)C(=O)c2ccc(NC(=O)Nc3cccc(Cl)c3)cc2OC[C@H](C)NC[C@@H]1C,.,33.7,5.3,-5.3,9.8
N#C[C@@H]1[C@@H](c2ccccc2-c2cccc(F)c2)[C@H](CO)N1C(=O)C1CCCC1,.,113.7*,-0.5,38.3,.
COc1ccc(S(=O)(=O)N[C@H]2CC[C@H](CCn3cc(C(C)C)nn3)O[C@H]2CO)cc1,.,-8.3,-1.6,-20.4,4.0
CS(=O)(=O)Nc1ccc2c(c1)[C@@H]1C[C@H](CC(=O)N3CCOCC3)O[C@@H](CO)[C@@H]1O2,.,-4.6,-13.4,-17.9,3.9
CN=c1scc(-c2ccco2)n1/N=C/c1ccc(O)c(O)c1,-13.8,-12.3,25.5*,-1.6,.
COc1cccc(NC(=O)N[C@@H]2C=C[C@H](CC(=O)N3CCN(C)CC3)O[C@@H]2CO)c1,.,-11.9,-4.0,17.0,.
Cc1cc(C)c(OCC(=O)Nc2cccc(NC(=O)c3ccco3)c2)c(Br)c1,-0.5,.,.,.,-1.5
CSc1nc2ccc(NC(=O)c3ccc(F)c(F)c3)cc2s1,-8.0,-14.2,1.1,-6.3,.
CC1(C)c2ccccc2N2CC(=O)N(CC(N)=O)C21C (stereo unspecified),39.9*,.,-0.2,118.4*,-39.2
Cc1cc(NCCCN2CCOCC2)n2c(nc3ccccc32)c1C#N,-11.1,.,.,.,53.3*
COc1cccc(NC(=O)Nc2ccc3c(c2)C(=O)N(C)C[C@H](OC)[C@@H](C)CN[C@H](C)CO3)c1,.,67.5*,15.3,-1.6,23.5
O=C(C1CCCCC1)N1CC2(C1)[C@H](c1ccccc1)[C@H](CO)N2Cc1ccccc1F,.,-106.5,-13.9,46.7,.
C[C@@H]1CN([C@H](C)CO)C(=O)c2cc(NS(=O)(=O)c3ccc(Cl)cc3)ccc2O[C@@H](C)CCCCO[C@H]1CN(C)Cc1ccc(Cl)c(Cl)c1,.,-18.4,2.9,101.6*,1.6
Cc1ccc(S(=O)(=O)N2[C@@H]3CNC[C@H]2C3c2ccc(-c3cccc(C#N)c3)cc2)cc1 (stereo partly specified),.,52.7*!,-1.1,16.0,.
COc1ccc(NC(=O)Nc2ccc3c(c2)C(=O)N([C@@H](C)CO)C[C@H](C)[C@H](CN(C)Cc2ccccc2)OCCCC[C@@H](C)O3)cc1,.,60.3*,12.3,-1.2,5.7
Cc1ccc(Nc2nc(N/N=C\c3ccc4c(c3)OCO4)nc(N3CCOCC3)n2)cc1,59.5*,0.9,9.1,-2.8,3.3
SMILES,dFosB activator,RAD52 anneal inh,AF4-AF9 inh,S100A4 inh HTS,RAD54 inh
O=C(C[C@@H]1CC[C@H]2[C@@H](COC[C@@H](O)CN2C(=O)Nc2cc(Cl)cc(Cl)c2)O1)NCC1CC1,.,-5.6,2.5,5.4,0.9
CC(=O)Nc1ccc(Nc2nc(-c3ccccc3)nc3ccccc23)cc1,-9.0,-22.9,-0.2,-6.3,.
O=C1CN(S(=O)(=O)Cc2ccccc2)C[C@@H]2[C@@H](c3ccc(C#Cc4cccnc4)cc3)[C@H](CO)N12,.,-19.5,-1.9,10.2,.
CCNC(=O)C[C@H]1CC[C@@H]2[C@H](COc3ccc(NC(=O)Nc4ccccc4F)cc3C(=O)N2C)O1,.,0.4,-4.8,-2.8,1.7
C=CC[n+]1c(-c2ccc(Cl)cc2Cl)csc1Nc1ccc(NC(C)=O)cc1,-9.7,-16.0,44.3*,2.2,.
CN(C)Cc1cc(C(C)(C)c2cc(CN(C)C)c(O)c(CN(C)C)c2)cc(CN(C)C)c1O,-3.1,.,.,.,101.8*
O=C(C[C@@H]1CC[C@H](NC(=O)c2ccncc2)[C@H](CO)O1)NCC1CCCCC1,.,4.0,-0.6,4.9,6.7
CCOc1ccc2oc(C(=O)NNC(=O)c3ccccc3O)c(C)c2c1,15.8,-14.2,-1.1,-12.4,3.4
CO[C@H]1CN(C)C(=O)c2cc(NC(=O)c3ccc(Oc4ccccc4)cc3)ccc2OC[C@H](C)NC[C@H]1C,.,52.7*,-0.2,-2.4,14.3
COc1ccc2c3c([nH]c2c1)[C@@H](CO)N(C(C)=O)CC31CCN(C(=O)Nc2c(C)noc2C)CC1,.,8.9,0.0,-3.6,.
COc1ccc(NC(=O)Nc2ccc3c(c2)C(=O)N([C@@H](C)CO)C[C@H](C)[C@H](CN(C)Cc2ccccc2)OCCCC[C@H](C)O3)cc1,.,56.8*,10.5,3.6,2.5
C[C@@H]1CN([C@@H](C)CO)C(=O)c2c(c3ccccc3n2C)-c2ccccc2CO[C@H]1CN(C)Cc1ccc(Cl)c(Cl)c1,.,14.0,-2.2,-6.2,.
Cc1[nH]ccc(=O)c1OCc1ccccc1,-1.7,.,.,.,-12.5
